Results taken from ChEMBL document CHEMBL1126602, “L-beta-(2S,4S)- and L-alpha-(2S,4R)-dioxolanyl nucleosides as potential anti-HIV agents: asymmetric synthesis and structure-activity relationships” (J Med Chem, 1993).

Columns and labels:
[1] = tested on: Human immunodeficiency virus 1; assay: Effective concentration against HIV-1 strain LAV in human peripheral blood mononuclear (PBM) cells.; format: functional, organism-based
Method in brief: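 Mitogen-stimulated human PBM cells infected with HIV-1 LAV at MOI 0.1 (set by limiting dilution in PBM cells). Compounds were added about 45 min after infection, diluted in medium from 40 mM DMSO stocks (final DMSO below 0.25%). Read-out was supernatant reverse transcriptase (RT) level. EC50 was taken from a median effect plot of dose-effect data.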

[2] = Cytotoxicity against uninfected PHA-stimulated peripheral blood mononuclear (PBM) cells; format: cell-based; settings: Homo sapiens
Method in brief: (§1)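 Uninfected cells were cultured with or without drug: PHA-stimulated human PBM cells for 6 days, Vero cells for 3 days, CEM cells for 6 days. Cells were then counted with trypan blue. Compounds came from 40 mM DMSO stocks diluted in medium (final DMSO below 0.25%). IC50 was derived from a median effect plot.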

Vero = assay: Cytotoxic effect against vero cells.; format: cell-based; settings: Chlorocebus sabaeus; method in brief: as §1
CCRF-CEM [3] = assay: Effective concentration for inhibition of virus production in human CEM cells; format: functional, cell-based
CCRF-CEM [4] = assay: Cytotoxicity against uninfected PHA-stimulated CEM cells; format: cell-based; settings: Homo sapiens; method in brief: as §1

EC50 [1] | EC50 (CCRF-CEM [3]) | Compound | IC50 [2] | IC50 (Vero) | IC50 (CCRF-CEM [4])
42.1 µM |  | Nc1nc(N)c2ncn([C@H]3CO[C@H](CO)O3)c2n1 |  |  | 
34.7 µM |  | Nc1nc(Cl)nc2c1ncn2[C@@H]1CO[C@H](CO)O1 |  |  | 
1.27 µM |  | Nc1nc(Cl)nc2c1ncn2[C@H]1CO[C@H](CO)O1 |  |  | 
0.014 µM |  | Nc1nc(N)c2ncn([C@@H]3CO[C@H](CO)O3)c2n1 |  |  | 

Continued, compound first:

Compound | EC50 [1] | EC50 (CCRF-CEM [3]) | IC50 [2] | IC50 (Vero) | IC50 (CCRF-CEM [4])
Nc1nc(O)c2ncn([C@H]3CO[C@H](CO)O3)c2n1 | 102 µM |  | > 100 µM | > 100 µM | 
Nc1ccn([C@H]2CO[C@@H](CO)O2)c(=O)n1 | 0.016 µM | 0.009 µM | 62 µM |  | 12.8 µM
Nc1ccn([C@H]2CO[C@H](CO)O2)c(=O)n1 | 1.3 µM |  | > 10 µM | 16.8 µM | 
Nc1nc(O)c2ncn([C@@H]3CO[C@H](CO)O3)c2n1 | 17.5 µM |  | > 100 µM | > 100 µM | 
Nc1ccn([C@@H]2CO[C@H](CO)O2)c(=O)n1 [TROXACITABINE] | 0.002 µM |  | > 10 µM | 0.1 µM | 
Cc1cn([C@H]2C[C@H](N=[N+]=[N-])[C@@H](CO)O2)c(=O)[nH]c1=O [ZIDOVUDINE] |  |  | > 100 µM |  | 
